Results from ChEMBL document CHEMBL1142492 (J Med Chem, 2008).

Legend:
[1] = molecular target: Phosphatidylinositol 4,5-bisphosphate 3-kinase catalytic subunit delta isoform (Homo sapiens) (UniProt O00329); test: Inhibition of PIK3CD at 3 uM
[2] = molecular target: Serine/threonine-protein kinase 35 (Homo sapiens) (UniProt Q8TDR2); test: Inhibition of STK35 at 3 uM
[3] = molecular target: Tyrosine-protein kinase SYK (Homo sapiens) (UniProt P43405); test: Inhibition of SYK at 3 uM
[4] = molecular target: Tyrosine-protein kinase TXK (Homo sapiens) (UniProt P42681); test: Inhibition of TXK at 3 uM
Tyrosine-protein kinase TXK (Homo sapiens), sequence (P42681 whole entry): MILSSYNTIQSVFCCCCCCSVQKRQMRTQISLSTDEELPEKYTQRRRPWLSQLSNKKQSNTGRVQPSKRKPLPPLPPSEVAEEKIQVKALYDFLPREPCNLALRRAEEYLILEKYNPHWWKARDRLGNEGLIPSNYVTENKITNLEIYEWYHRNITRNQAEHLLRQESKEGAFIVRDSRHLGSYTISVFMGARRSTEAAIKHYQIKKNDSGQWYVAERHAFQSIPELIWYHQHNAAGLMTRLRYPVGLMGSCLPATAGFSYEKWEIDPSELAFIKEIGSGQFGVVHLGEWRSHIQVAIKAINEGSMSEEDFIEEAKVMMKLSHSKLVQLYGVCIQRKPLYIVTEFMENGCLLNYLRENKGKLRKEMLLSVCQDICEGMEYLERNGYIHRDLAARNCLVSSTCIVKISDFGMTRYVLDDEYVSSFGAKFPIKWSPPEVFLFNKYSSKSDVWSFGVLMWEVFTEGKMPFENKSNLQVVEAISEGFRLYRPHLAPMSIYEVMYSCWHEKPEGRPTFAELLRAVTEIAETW

[5] = molecular target: Serine/threonine-protein kinase ULK2 (Homo sapiens) (UniProt Q8IYT8); test: Inhibition of ULK2 at 3 uM
[6] = molecular target: T1, Epidermal growth factor receptor (Homo sapiens) (UniProt P04626+P00533+Q15303+P21860); test: Inhibition of EGFR L747-S752del,P753S mutant at 3 uM; type: protein assay
[7] = molecular target: Mitogen-activated protein kinase 9 (Homo sapiens) (UniProt P45984); test: Inhibition of JNK2 at 3 uM
[8] = molecular target: Serine/threonine-protein kinase 10 (Homo sapiens) (UniProt O94804); test: Inhibition of LOK at 3 uM
Serine/threonine-protein kinase 10 (Homo sapiens), sequence (O94804 whole entry, looked up): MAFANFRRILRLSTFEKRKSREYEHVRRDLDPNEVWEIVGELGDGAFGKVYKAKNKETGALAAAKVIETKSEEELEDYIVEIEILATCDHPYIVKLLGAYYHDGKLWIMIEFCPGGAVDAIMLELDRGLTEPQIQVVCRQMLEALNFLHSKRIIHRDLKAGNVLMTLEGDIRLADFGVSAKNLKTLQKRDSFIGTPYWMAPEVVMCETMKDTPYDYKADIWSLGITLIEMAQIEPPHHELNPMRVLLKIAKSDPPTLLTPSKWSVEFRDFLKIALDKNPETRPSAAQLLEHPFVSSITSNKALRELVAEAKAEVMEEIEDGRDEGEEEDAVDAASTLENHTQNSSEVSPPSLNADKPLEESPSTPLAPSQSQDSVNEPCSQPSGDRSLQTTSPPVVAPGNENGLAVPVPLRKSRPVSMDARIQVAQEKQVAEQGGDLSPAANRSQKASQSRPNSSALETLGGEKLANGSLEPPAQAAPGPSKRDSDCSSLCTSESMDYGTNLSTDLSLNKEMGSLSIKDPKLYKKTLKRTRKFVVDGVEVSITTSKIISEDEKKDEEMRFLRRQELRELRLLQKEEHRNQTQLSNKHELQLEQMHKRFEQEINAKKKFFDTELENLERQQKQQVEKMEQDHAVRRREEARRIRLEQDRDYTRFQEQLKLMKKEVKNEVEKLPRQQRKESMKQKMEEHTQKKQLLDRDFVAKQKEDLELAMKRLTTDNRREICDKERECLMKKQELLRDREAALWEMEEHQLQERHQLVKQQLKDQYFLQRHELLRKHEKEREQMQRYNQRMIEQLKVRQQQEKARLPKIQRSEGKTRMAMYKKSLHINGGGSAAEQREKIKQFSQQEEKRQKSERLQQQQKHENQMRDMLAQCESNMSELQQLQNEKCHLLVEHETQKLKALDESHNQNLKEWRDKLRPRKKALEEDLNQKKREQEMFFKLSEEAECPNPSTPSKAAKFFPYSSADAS

[9] = molecular target: Homeodomain-interacting protein kinase 1 (Homo sapiens) (UniProt Q86Z02); test: Inhibition of HIPK1 at 3 uM
[10] = molecular target: Mitogen-activated protein kinase kinase kinase 3 (Homo sapiens) (UniProt Q99759); test: Inhibition of MAP3K3 at 3 uM
[11] = molecular target: Mitogen-activated protein kinase kinase kinase 4 (Homo sapiens) (UniProt Q9Y6R4); test: Inhibition of MAP3K4 at 3 uM
[12] = molecular target: Mitogen-activated protein kinase kinase kinase kinase 4 (Homo sapiens) (UniProt O95819); test: Inhibition of MAP4K4 at 3 uM
[13] = molecular target: MAP kinase-activated protein kinase 2 (Homo sapiens) (UniProt P49137); test: Inhibition of MAPKAPK2 at 3 uM
[14] = molecular target: Dual specificity mitogen-activated protein kinase kinase 2 (Homo sapiens) (UniProt P36507); test: Inhibition of MEK2 at 3 uM
[15] = molecular target: Dual specificity mitogen-activated protein kinase kinase 6 (Homo sapiens) (UniProt P52564); test: Inhibition of MEK6 at 3 uM
Dual specificity mitogen-activated protein kinase kinase 6 (Homo sapiens), sequence (P52564 whole entry): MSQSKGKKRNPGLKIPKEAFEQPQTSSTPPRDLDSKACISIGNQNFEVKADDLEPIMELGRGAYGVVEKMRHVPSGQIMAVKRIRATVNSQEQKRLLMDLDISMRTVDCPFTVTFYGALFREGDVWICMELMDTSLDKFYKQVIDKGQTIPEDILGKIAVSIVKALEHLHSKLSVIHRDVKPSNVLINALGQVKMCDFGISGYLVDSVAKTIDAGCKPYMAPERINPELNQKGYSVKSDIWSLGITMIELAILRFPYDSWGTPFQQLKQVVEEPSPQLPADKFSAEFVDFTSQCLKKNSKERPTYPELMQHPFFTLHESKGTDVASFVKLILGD

[16] = molecular target: Hepatocyte growth factor receptor (Homo sapiens) (UniProt P08581); test: Inhibition of MET at 3 uM
Hepatocyte growth factor receptor (Homo sapiens), sequence (P08581 whole entry): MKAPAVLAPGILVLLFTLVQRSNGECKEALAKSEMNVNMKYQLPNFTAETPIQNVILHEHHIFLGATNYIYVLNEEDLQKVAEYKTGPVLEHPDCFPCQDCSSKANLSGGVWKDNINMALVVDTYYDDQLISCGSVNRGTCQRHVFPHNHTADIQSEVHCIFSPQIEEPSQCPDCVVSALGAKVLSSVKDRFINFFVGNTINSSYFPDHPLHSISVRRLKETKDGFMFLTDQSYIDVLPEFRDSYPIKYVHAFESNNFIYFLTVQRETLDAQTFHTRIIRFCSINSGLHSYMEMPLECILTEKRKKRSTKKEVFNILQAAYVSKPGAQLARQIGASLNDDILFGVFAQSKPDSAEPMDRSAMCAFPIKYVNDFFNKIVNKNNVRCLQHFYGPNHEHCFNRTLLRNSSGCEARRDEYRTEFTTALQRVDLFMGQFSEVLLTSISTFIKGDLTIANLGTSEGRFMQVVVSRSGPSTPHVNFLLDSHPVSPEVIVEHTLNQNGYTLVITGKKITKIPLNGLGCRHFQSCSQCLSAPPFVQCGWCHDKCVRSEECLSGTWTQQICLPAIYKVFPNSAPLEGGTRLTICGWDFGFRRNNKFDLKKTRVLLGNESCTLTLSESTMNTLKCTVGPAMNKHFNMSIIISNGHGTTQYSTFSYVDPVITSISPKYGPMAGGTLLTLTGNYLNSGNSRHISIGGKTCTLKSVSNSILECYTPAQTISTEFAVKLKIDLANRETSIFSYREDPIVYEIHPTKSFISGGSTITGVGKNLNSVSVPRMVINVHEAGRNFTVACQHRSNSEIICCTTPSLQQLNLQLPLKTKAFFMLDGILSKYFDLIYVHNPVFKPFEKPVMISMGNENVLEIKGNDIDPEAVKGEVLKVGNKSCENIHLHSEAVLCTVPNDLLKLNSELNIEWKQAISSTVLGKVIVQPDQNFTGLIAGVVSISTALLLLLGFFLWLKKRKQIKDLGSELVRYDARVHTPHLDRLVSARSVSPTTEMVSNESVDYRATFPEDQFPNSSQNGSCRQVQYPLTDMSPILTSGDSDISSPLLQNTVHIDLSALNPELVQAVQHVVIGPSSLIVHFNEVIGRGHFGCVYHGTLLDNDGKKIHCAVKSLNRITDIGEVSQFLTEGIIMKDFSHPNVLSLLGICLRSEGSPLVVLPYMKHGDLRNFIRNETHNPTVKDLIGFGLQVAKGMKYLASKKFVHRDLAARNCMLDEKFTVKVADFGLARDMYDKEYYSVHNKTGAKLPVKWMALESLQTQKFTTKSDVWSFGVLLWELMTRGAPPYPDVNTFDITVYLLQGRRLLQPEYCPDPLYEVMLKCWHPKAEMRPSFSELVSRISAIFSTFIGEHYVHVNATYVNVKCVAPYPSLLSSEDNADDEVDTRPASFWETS

[17] = molecular target: Serine/threonine-protein kinase 24 (Homo sapiens) (UniProt Q9Y6E0); test: Inhibition of MST3 at 3 uM
[18] = molecular target: Serine/threonine-protein kinase Nek7 (Homo sapiens) (UniProt Q8TDX7); test: Inhibition of NEK7 at 3 uM
Serine/threonine-protein kinase Nek7 (Homo sapiens), sequence (Q8TDX7 whole entry, looked up): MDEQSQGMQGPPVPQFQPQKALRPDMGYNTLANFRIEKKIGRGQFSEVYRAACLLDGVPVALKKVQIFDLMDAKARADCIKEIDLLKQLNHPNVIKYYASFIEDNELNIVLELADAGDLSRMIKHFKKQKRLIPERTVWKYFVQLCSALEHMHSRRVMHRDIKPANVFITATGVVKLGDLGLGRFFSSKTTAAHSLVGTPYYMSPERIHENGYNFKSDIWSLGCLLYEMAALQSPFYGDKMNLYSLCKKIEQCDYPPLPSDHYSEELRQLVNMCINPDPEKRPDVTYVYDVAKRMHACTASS

[19] = molecular target: Serine/threonine-protein kinase PAK 1 (Homo sapiens) (UniProt Q13153); test: Inhibition of PAK1 at 3 uM
[20] = molecular target: Cyclin-dependent kinase 18 (Homo sapiens) (UniProt Q07002); test: Inhibition of PCTK3 at 3 uM
Cyclin-dependent kinase 18 (Homo sapiens), sequence (Q07002 whole entry): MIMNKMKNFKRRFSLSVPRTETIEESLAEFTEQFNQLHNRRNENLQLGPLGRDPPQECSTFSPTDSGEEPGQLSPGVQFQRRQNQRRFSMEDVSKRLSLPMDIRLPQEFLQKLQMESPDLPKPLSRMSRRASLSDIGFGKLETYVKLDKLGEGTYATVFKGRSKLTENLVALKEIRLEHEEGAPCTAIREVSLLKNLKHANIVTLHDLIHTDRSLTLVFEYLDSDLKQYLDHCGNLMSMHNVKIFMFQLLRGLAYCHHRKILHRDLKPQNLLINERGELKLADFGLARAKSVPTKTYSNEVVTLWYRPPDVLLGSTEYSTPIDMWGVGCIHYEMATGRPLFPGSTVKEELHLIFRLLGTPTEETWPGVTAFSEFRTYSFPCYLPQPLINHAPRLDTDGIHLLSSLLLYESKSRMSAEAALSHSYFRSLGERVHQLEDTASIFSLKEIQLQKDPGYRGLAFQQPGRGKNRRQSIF

[21] = molecular target: cGMP-dependent protein kinase 2 (Homo sapiens) (UniProt Q13237); test: Inhibition of PRKG2 at 3 uM
[22] = molecular target: Receptor-interacting serine/threonine-protein kinase 2 (Homo sapiens) (UniProt O43353); test: Inhibition of RIPK2 at 3 uM
[23] = molecular target: Rho-associated protein kinase 2 (Homo sapiens, UniProt O75116); test: Inhibition of ROCK2 at 3 uM
[24] = molecular target: Phosphatidylinositol 4,5-bisphosphate 3-kinase catalytic subunit alpha isoform (Homo sapiens) (UniProt P42336); test: Inhibition of PIK3CA at 3 uM
[25] = molecular target: Wee1-like protein kinase 2 (Homo sapiens) (UniProt P0C1S8); test: Inhibition of WEE2 at 3 uM
[26] = molecular target: Adenosine receptor A2a (Homo sapiens) (UniProt P29274); test: Inhibition of human adenosine A2A receptor at 3 uM
How it was run: (§1)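 Counter-screen binding/enzyme panel at single 3 μM, n=2; results as percent inhibition. Species per target as listed (rat NMDA, GABAA sites; human receptors, transporters; rabbit ACE).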

[27] = molecular target: D(3) dopamine receptor (Homo sapiens) (UniProt P35462); test: Inhibition of human dopamine D3 receptor at 3 uM; how it was run: as §1
[28] = molecular target: Cyclin-dependent kinase 19 (Homo sapiens) (UniProt Q9BWU1); test: Inhibition of CDK11 at 3 uM
[29] = molecular target: Cyclin-dependent kinase 5 (Homo sapiens) (UniProt Q00535); test: Inhibition of CDK5 at 3 uM
[30] = tested on: Tyrosine-protein kinase ABL1 (Homo sapiens), P00519 [Y253F]; test: Inhibition of ABL1 Y253F mutant at 3 uM
[31] = molecular target: Atypical kinase COQ8A, mitochondrial (Homo sapiens) (UniProt Q8NI60); test: Inhibition of ADCK3 at 3 uM
[32] = molecular target: Ankyrin repeat and protein kinase domain-containing protein 1 (Homo sapiens) (UniProt Q8NFD2); test: Inhibition of ANKK1 at 3 uM
[33] = molecular target: Aurora kinase C (Homo sapiens) (UniProt Q9UQB9); test: Inhibition of AURKC at 3 uM
Aurora kinase C (Homo sapiens), sequence (Q9UQB9 whole entry): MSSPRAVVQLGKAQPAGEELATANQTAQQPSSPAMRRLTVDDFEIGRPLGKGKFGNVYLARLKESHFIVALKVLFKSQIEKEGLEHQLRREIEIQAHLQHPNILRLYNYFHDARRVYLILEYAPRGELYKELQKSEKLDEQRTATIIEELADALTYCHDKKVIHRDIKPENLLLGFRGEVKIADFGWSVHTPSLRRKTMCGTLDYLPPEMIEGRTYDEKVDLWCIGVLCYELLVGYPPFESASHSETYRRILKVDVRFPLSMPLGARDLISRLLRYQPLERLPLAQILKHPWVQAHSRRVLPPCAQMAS

[34] = molecular target: Tyrosine-protein kinase receptor UFO (Homo sapiens) (UniProt P30530); test: Inhibition of AXL at 3 uM
[35] = molecular target: Serine/threonine-protein kinase B-raf (Homo sapiens) (UniProt P15056); test: Inhibition of BRAF at 3 uM
[36] = molecular target: Serine/threonine-protein kinase BRSK1 (Homo sapiens) (UniProt Q8TDC3); test: Inhibition of BRSK1 at 3 uM
[37] = molecular target: Serine/threonine-protein kinase BRSK2 (Homo sapiens) (UniProt Q8IWQ3); test: Inhibition of BRSK2 at 3 uM
[38] = molecular target: Dual specificity protein kinase CLK3 (Homo sapiens) (UniProt P49761); test: Inhibition of CLK3 at 3 uM
[39] = molecular target: Calcium/calmodulin-dependent protein kinase type 1G (Homo sapiens) (UniProt Q96NX5); test: Inhibition of CAMK1G at 3 uM
Calcium/calmodulin-dependent protein kinase type 1G (Homo sapiens), sequence (Q96NX5 whole entry): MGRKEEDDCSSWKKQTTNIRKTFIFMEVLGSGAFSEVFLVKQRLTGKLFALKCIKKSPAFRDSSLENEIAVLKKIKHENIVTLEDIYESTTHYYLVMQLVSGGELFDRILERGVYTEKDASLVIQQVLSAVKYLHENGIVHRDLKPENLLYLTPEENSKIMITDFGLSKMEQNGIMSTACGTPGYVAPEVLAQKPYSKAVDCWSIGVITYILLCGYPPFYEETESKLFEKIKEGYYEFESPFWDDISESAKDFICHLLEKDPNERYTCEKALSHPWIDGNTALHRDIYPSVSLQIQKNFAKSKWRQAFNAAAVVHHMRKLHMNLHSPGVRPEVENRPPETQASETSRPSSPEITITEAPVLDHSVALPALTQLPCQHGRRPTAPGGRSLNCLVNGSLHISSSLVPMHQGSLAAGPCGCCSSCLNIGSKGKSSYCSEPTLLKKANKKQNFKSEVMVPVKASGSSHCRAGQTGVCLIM

[40] = molecular target: Ephrin type-A receptor 5 (Homo sapiens) (UniProt P54756); test: Inhibition of EPHA5 at 3 uM
How it was run: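 Single-concentration kinase panel scoring: each value is the percentage of enzyme activity remaining relative to a DMSO-only control. An activity statistically indistinct from DMSO control was scored "no hit".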

[41] = molecular target: T1, Epidermal growth factor receptor (Homo sapiens); test: Inhibition of EGFR E746-A750del mutant at 3 uM; type: protein assay
[42] = tested on: Epidermal growth factor receptor (Homo sapiens), P00533 [G719C]; test: Inhibition of EGFR G719C mutant at 3 uM; type: protein assay
[43] = molecular target: T1, Epidermal growth factor receptor (Homo sapiens); test: Inhibition of EGFR L747-E749del,A750P mutant at 3 uM; type: protein assay
Sus scrofa = organism: Sus scrofa; conditions: 25 uM
Homo sapiens = organism: Homo sapiens; conditions: 3 uM
Oryctolagus cuniculus = organism: Oryctolagus cuniculus; conditions: 3 uM
Rattus norvegicus = organism: Rattus norvegicus; conditions: 3 uM

CN(C)CCOc1cc(-c2cn[nH]c2)ccc1NC(=O)C1COc2ccccc2O1 (configuration not stated) [SR-3677]
inhibition [1]: < 10% | inhibition [2]: < 10% | inhibition [3]: < 10% | inhibition [4]: < 10% | inhibition [5]: < 10% | inhibition [6]: < 10% | inhibition [7]: < 10% | inhibition [8]: < 10% | inhibition [9]: < 10% | inhibition [10]: < 10% | inhibition [11]: < 10% | inhibition [12]: < 10% | inhibition [13]: < 10% | inhibition [14]: < 10% | inhibition [15]: < 10% | inhibition [16]: < 10% | inhibition [17]: < 10% | inhibition [18]: < 10% | inhibition [19]: < 10% | inhibition [20]: < 10% | inhibition [21]: < 10% | inhibition [22]: < 10% | inhibition [23]: 99.6% | inhibition [24]: < 10% | inhibition [25]: < 10% | inhibition [26]: 5% | inhibition [27]: 15% | inhibition [28]: < 10% | inhibition [29]: < 10% | inhibition [30]: < 10% | inhibition [31]: < 10% | inhibition [32]: < 10% | inhibition [33]: < 10% | inhibition [34]: < 10% | inhibition [35]: < 10% | inhibition [36]: < 10% | inhibition [37]: < 10% | inhibition [38]: < 10% | inhibition [39]: < 10% | inhibition [40]: < 10% | inhibition [41]: < 10% | inhibition [42]: < 10% | inhibition [43]: < 10% | inhibition (Sus scrofa): 90% | inhibition (Homo sapiens): 7% | inhibition (Oryctolagus cuniculus): 4% | inhibition (Rattus norvegicus): 22%
